{"source": "paper PMC3371134", "about": "(Journal of Neurochemistry, 2012)", "molecules": {"B1": {"name": "Pcp4l1: small neuronal IQ motif protein, 68 amino acids, full length (protein)", "chain": "MSELNTKTPPAANQASDPEEKGKPGSIKKAEEEEEIDIDLTAPETEKAALAIQGKFRRFQKRKKDSSS", "modifications": "left off: Myc, end not stated, kept"}}, "key": {"centrin 2 (Cetn2)": {"test_system": "centrin 2 (Cetn2)", "test": "Yeast two-hybrid", "assay_type": "binding, mouse", "conditions": "LexA and VP16 fusions, lacZ reporter, X-gal", "summary_of_the_method": "(§1)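 Mouse coding sequences (from brain cDNA) were cloned as galactose-inducible LexA and VP16 fusions and co-transformed into S260 yeast, selected on glucose Trp−/Ura− plates. Colonies on filters were switched to galactose for induction, then assayed for lacZ with X-gal. Autoactivation was checked against LexA/VP16 control vectors. Blue within 1 h was scored positive; blue at 2–4 h was scored weak.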"}, "calneuron 1 (Caln1)": {"test_system": "calneuron 1 (Caln1)", "test": "Yeast two-hybrid", "assay_type": "binding, mouse", "conditions": "LexA and VP16 fusions, lacZ reporter, X-gal", "summary_of_the_method": "as §1"}, "calmodulin-Sepharose": {"test_system": "calmodulin-Sepharose", "test": "CaM-Sepharose pulldown of Myc-tagged proteins expressed in COS-7 cells", "assay_type": "binding", "summary_of_the_method": "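Myc-tagged mouse constructs (from brain cDNA) were expressed in COS-7 cells, grown in DMEM/10% FBS at 37°C and transfected at 80% confluency with 3 μg plasmid. After 48 h, cells were lysed 30 min at 4°C in TX-buffer (50 mM Tris-HCl pH 6.9, 0.5% Triton X-100, protease inhibitors). Cleared lysate was incubated overnight at 4°C with CaM-Sepharose, then washed 3× and detected by SDS-PAGE/anti-Myc (9E10) western blot with ECL.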"}, "[1]": {"test_system": "calmodulin-like 4 (Calml4)", "test": "Yeast two-hybrid", "assay_type": "binding, mouse", "conditions": "LexA and VP16 fusions, lacZ reporter, X-gal", "summary_of_the_method": "as §1"}, "calcineurin B (CnB)": {"test_system": "calcineurin B (CnB)", "test": "Yeast two-hybrid", "assay_type": "binding, mouse", "conditions": "LexA and VP16 fusions, lacZ reporter, X-gal", "summary_of_the_method": "as §1"}}, "note": "“Also recorded” adds a separate entry of the source."}
{"molecule": "B1", "values": [{"measurement": "interaction with Cetn2 in Y2H", "setting": "centrin 2 (Cetn2)", "result": "no binding was detected"}, {"measurement": "interaction with Caln1 in Y2H", "setting": "calneuron 1 (Caln1)", "result": "no binding was detected"}, {"measurement": "CaM-Sepharose pulldown, calcium-replete", "setting": "calmodulin-Sepharose; 5mM CaCl2, TX-buffer pH 6.9, overnight at 4°C, anti-Myc western blot", "result": "binds weakly or not at all to CaM; also recorded: interacts poorly with CaM in both low and high calcium conditions"}, {"measurement": "calcium dependence of CaM binding / overall CaM binding", "setting": "calmodulin-Sepharose; 5mM CaCl2 or 5mM EGTA, summary in Discussion", "result": "little or no binding in either calcium poor or replete conditions"}, {"measurement": "CaM-Sepharose pulldown, calcium-poor", "setting": "calmodulin-Sepharose; 5mM EGTA, TX-buffer pH 6.9, overnight at 4°C, anti-Myc western blot", "result": "binds weakly or not at all to CaM; also recorded: interacts poorly with CaM in both low and high calcium conditions"}, {"measurement": "interaction with Calml4 in Y2H", "setting": "[1]", "result": "no binding was detected"}, {"measurement": "interaction with CnB in Y2H", "setting": "calcineurin B (CnB)", "result": "no binding was detected"}]}
